Source: PubChem BioAssay (several laboratories)
APP 5'UTR act = activates APP 5'UTR luciferase reporter; SH-SY5Y APP 5'UTR luciferase reporter, luminescence; zero percent = DMSO vehicle wells; activation, % at 2 µM; 190,000 tested, 1% active;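 active means activation above a set limit, based on mean plus 3 SD of controls, cut at about 140% in these data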
STAT3 inh = reduces IL-6 driven STAT3 reporter signal; U3A cells, IL-6 STAT3-luciferase reporter, luminescence; host cell line lacks STAT1; inhibition, % at 5.5 µM; 190,000 tested, 0.89% active; AID 862;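 active means inhibition above the mean inhibition across all screened compounds plus 3 SD, cut at about 44% in these data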;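 further: 0% = DMSO only wells and 100% = 100 µM nifuroxazide control wells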
STAT1 inh = STAT1 signaling inhibition; 200,000 tested, 0.35% active; NIH 3T3 STAT1-luciferase reporter, IFN-gamma, luminescence; inhibition, % at 5.5 µM; AID 920;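 active means inhibition above a set limit, the mean inhibition across all tested compounds plus 3 SD, cut at about 34% in these data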;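 further: 0% = IFN-gamma with DMSO and 100% = IFN-gamma with 300 µM nifuroxazide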
NF-kB expr up = compounds increasing NF-kB expression in human neuronal cells. NF-kB reporter expression; stronger effect = higher value. fold change at 12.5 µM. 190,000 tested, 1.6% active; in the data active means fold change above about 3.3
STAT3 act = STAT3 signaling activation; 190,000 tested, 0.91% active; AID 871; U3A cells, IL-6 STAT3-luciferase reporter, luminescence; 100% = signal with IL-6 EC80 alone; activation (% of control), % at 5.6 µM;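 active means activation above the screen-wide mean of compound activation plus 3 SD, cut at about 130% in these data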;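 further: 0% = background luminescence of wells with medium and substrate only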
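Test system: Human STAT1-deficient U3A cells with stable STAT3-luciferase reporter | Also added: Interleukin-6, 33 ng/mL | Timing: Compound pre-incubation 1 h before IL-6, then 6 h stimulation at 37 °C | Technique: Luciferase reporter luminescence | Read-out: Percent of IL-6-only median luminescence | Benchmarks: IL-6-only wells as 100% reference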
STAT1 activator = increases IFN-gamma driven STAT1 reporter signal; NIH 3T3 STAT1-luciferase reporter, luminescence; 100% = IFN-gamma alone, no compound; activation (% of control), % at 5.5 µM; 200,000 tested, 2.6% active; AID 932;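 active means activation above the screen-wide mean activation plus 3 SD, cut at about 130% in these data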;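 further: raw ratio to IFN-gamma control signal so 100% means no change and 0% no light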
STAT1 act conf = STAT1 activation, confirmation assay | shares compounds with STAT1 activator | NIH 3T3 STAT1-luciferase reporter, IFN-gamma potentiation, luminescence; 100% = IFN-gamma EC80 alone, no compound | 1,200 tested, 97% active | AID 1262 | activation (% of control), % at 5.7 µM;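 active means activation above a set limit carried over from the earlier primary STAT1 screen, cut at about 140% in these data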;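 further: simple ratio to median IFN-gamma plus DMSO wells so 0% means no light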
NFkB act = activates NF-kappaB, counter-screen to STAT1 activators; shares compounds with STAT1 activator; HEK293T NF-kB luciferase reporter, TNF-alpha stimulated, luminescence; 100% = TNF-alpha with vehicle only; activation (% of control), % at 5.7 µM; 1,200 tested, 43% active; AID 1306;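 active means activation above the mean of solvent-only control wells plus 3 SD, set per campaign, cut at about 130% in these data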;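 further: TNF-alpha given at a submaximal dose yielding about 80% of full reporter signal; values are well signal over median control so 100% means no change and 0% no light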
STAT3 act 2 = counter-screen for STAT1 activators: human STAT3 activation; shares compounds with STAT1 activator; U3A cells STAT3-luciferase reporter, IL-6, luminescence; cells lack STAT1; 100 = IL-6 alone, no compound effect; activation (% of control), % at 5.7 µM; 1,200 tested, 46% active; AID 1316;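 active means activation above the solvent-only control well mean plus 3 SD, set per plate batch, cut at about 110% in these data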;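 further: 0% = no luminescence and 100% = median IL-6 plus DMSO wells; higher means more STAT3 reporter activation so hits are non-selective activators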
Starred values were filed as active, the others as inactive; nt = not tested or not shown. Hits are enriched below; roughly 5.1% of the tested compounds scored in any of these assays.

SMILES | APP 5'UTR act | STAT3 inh | STAT1 inh | NF-kB expr up | STAT3 act | STAT1 activator | STAT1 act conf | NFkB act | STAT3 act 2
CC(C)CN1C(=O)c2ccc(NC(=O)Cc3ccccc3)cc2C1=O | 9.7 | 14.4 | -11.4 | 1.5 | 91.8 | 107.6 | nt | nt | nt
COC(=O)c1[nH]c(=O)c2ccccc2c1O | 4.4 | 4.0 | -1.8 | 1.13 | 97.8 | 102.7 | nt | nt | nt
COc1ccc(-c2nnn(Cc3ccccc3F)n2)cc1 | 117.8 | -1.4 | -64.5 | 2.94 | 103.0 | 163.0* | 176.2* | 133.3* | 114.4*
COC(=O)CSc1nc2ccc(C)cc2cc1C#N | 118.7 | 19.3 | -60.9 | 11.3* | 88.4 | 153.1* | 275.1* | 152.5* | 107.6
C=CCOc1cccc(C2C(C(=O)c3ccc(C)o3)=C(O)C(=O)N2c2nccs2)c1 (centres undefined) | -3.5 | -21.3 | -7.6 | 1.15 | 122.5 | 106.9 | nt | nt | nt
CCn1c(=O)c(C)nn2c3ccccc3nc12 | -12.3 | 9.9 | -7.9 | 1 | 96.9 | 108.0 | nt | nt | nt
CCOC(=O)c1sc2nc3c(cc2c1N)COC(C)(CC)C3 (centres undefined) | 174.8* | 22.5 | -110.5 | 7.32* | 83.9 | 200.8* | 287.2* | 145.6* | 108.4
Cc1nc(-c2ccc(NC(=O)c3ccccc3Br)cc2)cs1 | 78.6 | 4.4 | -57.2 | 4.83* | 96.2 | 151.0* | 173.9* | 128.8 | 102.4
Cc1nc(-c2ccc(NC(=O)c3ccccc3C)cc2)cs1 | 119.9 | 17.1 | -67.8 | 5.06* | 88.7 | 159.4* | 178.5* | 125.2 | 93.7
CC(C)(C)c1ccc(OCCn2ccccc2=O)cc1 | 114.6 | 9.4 | -82.4 | 5.45* | 94.0 | 176.6* | 197.3* | 128.4 | 116.7*
N#C/C(=C\c1ccco1)c1nc2ccccc2s1 | 138.1* | -23.7 | -83.4 | 1.13 | 119.8 | 173.2* | 218.0* | 130.5 | 142.5*
CCC(CC)c1nnc(NC(=O)C2=NNC(=O)CC2)s1 | 8.6 | 1.1 | 1.7 | 1.21 | 103.4 | 100.0 | nt | nt | nt
Cn1c(C(=O)Nc2ccc3c(c2)OCCO3)cc2sccc21 | 152.4* | 30.8 | -94.3 | 9.14* | 76.5 | 186.4* | 271.9* | 132.2 | 102.9
Fc1ccccc1COc1ccc2ccccc2c1CNc1nn[nH]n1 | 8.8 | 8.0 | 3.8 | 1.14 | 97.3 | 98.0 | nt | nt | nt
O=C(N/N=C/c1ccc(OCCCF)cc1)c1ccc(C(F)(F)F)cc1 | -0.5 | 11.7 | -1.8 | 1.28 | 92.1 | 100.2 | nt | nt | nt
Cc1occc1C(=O)Nc1nnc(-c2cccs2)s1 | 113.9 | -8.3 | -63.2 | 1.51 | 111.8 | 157.2* | 194.0* | 130.8 | 112.5*
Cc1ccc(C(=O)c2cc3ccccc3o2)cc1 | 148.4* | 22.9 | -62.2 | 3.9* | 83.5 | 156.8* | 195.5* | 139.3* | 103.1
O=C(Cc1ccc(Cl)cc1)Nc1ncc([N+](=O)[O-])s1 | 38.6 | 3.8 | 2.4 | 1.78 | 100.8 | 97.6 | nt | nt | nt
c1ccc(OCCSc2nnnn2-c2ccccc2)cc1 | 170.5* | 4.0 | -65.7 | 6.5* | 100.0 | 160.2* | 203.6* | 122.9 | 116.6*
CCOC(=O)c1sc(N/N=C/c2ccccc2)nc1C | 133.8 | -11.4 | -56.5 | 2.63 | 110.6 | 151.9* | 182.7* | 133.7* | 107.2
CCC(=O)Nc1ccc(C(=O)CSc2nc3ccccc3[nH]2)cc1 | -15.8 | -1.1 | 1.6 | 1.03 | 99.6 | 98.7 | nt | nt | nt
N#C/C(=N\Nc1ccc(Cl)cc1)C(=N)N1CCCCC1 | 189.7* | 20.9 | -134.6 | 7.41* | 85.3 | 222.8* | 315.9* | 149.0* | 117.6*
Cc1cc(C)n(-c2ccc(C(=O)Nc3sccc3C(N)=O)cc2)n1 | 170.6* | 21.7 | -68.9 | 2.38 | 89.5 | 162.7* | 211.3* | 124.4 | 103.6
O=C(CSc1cccc[n+]1[O-])N1CCCCCC1 | -0.7 | -4.0 | -4.3 | 1.06 | 104.8 | 103.9 | nt | nt | nt
CC(=O)c1cnc(SCc2ccc(Cl)cc2)nc1C | 10.3 | 9.3 | -115.0 | 4.71* | 97.3 | 202.0* | 172.4* | 111.1 | 101.0
SMILES | APP 5'UTR act | STAT3 inh | STAT1 inh | NF-kB expr up | STAT3 act | STAT1 activator | STAT1 act conf | NFkB act | STAT3 act 2
Clc1cccc(-c2nnc(-c3ccccc3)o2)c1 | 136.5* | 36.2 | -61.0 | 8.8* | 72.5 | 155.8* | 208.7* | 117.1 | 106.7
COc1cc(SC)ccc1C(=O)Nc1ccc(C)cc1C | 116.3 | -2.5 | -59.6 | 3.98* | 104.3 | 153.3* | 188.7* | 131.0 | 105.8
Clc1ccc2c(NCc3ccco3)ncnc2c1 | 11.8 | 21.6 | 15.8 | 0.82 | 83.5 | 85.5 | nt | nt | nt
O=C(Nc1cccnc1)c1cc2c(ccc3ccccc32)o1 | 220.1* | 27.3 | -84.7 | 5.29* | 79.6 | 177.4* | 259.5* | 143.8* | 110.8*
Cc1ccsc1/C=N/NC(=O)Nc1ccccc1 | 147.1* | 14.4 | -80.3 | 3.96* | 97.2 | 172.4* | 191.7* | 130.2 | 97.9
O=c1cc(/C=C/c2ccccc2)oc2ccccc12 | 133.9 | -8.0 | -64.5 | 4.59* | 116.6 | 156.1* | 191.7* | 135.7* | 123.9*
CCc1c(-c2ccccc2)nc2nc(C)c(C)nn12 | -3.9 | 23.6 | -2.3 | 1.29 | 87.0 | 102.1 | nt | nt | nt
Cn1c(/C=C/c2ccc([N+](=O)[O-])o2)nc2ccccc2c1=O | -36.7 | 11.8 | -122.5 | 1.41 | 93.0 | 212.1* | 121.3 | 134.1* | 103.2
CC(=O)N1CCc2cc(S(=O)(=O)NC(CC(C)C)C(=O)N3CCn4c3nc3ccccc34)ccc21 (centres undefined) | 18.1 | 6.2 | 5.6 | 1 | 97.1 | 94.8 | nt | nt | nt
CC1=NOC(=O)/C1=C\c1ccc(-c2ccc(Cl)c(C(=O)O)c2)o1 | -0.7 | -2.0 | -0.3 | 1.14 | 103.7 | 100.9 | nt | nt | nt
CC(C)OC(=O)NCCOC(=O)Nc1ccccc1Cl | -7.5 | 19.7 | -1.0 | 1.05 | 89.4 | 99.0 | nt | nt | nt
Cc1nn(-c2ccccc2)c(C)c1/C=N/Nc1nc2ccccc2[nH]1 | 153.7* | 17.0 | -115.8 | 2.88 | 87.6 | 203.5* | 288.7* | 124.2 | 107.9
COC(=O)c1ccc(C2Nc3ccc(/C(C)=N/NC(=O)C(OC)c4ccccc4)cc3C3C=CCC32)cc1 (centres undefined) | 10.4 | 13.6 | 9.4 | 0.42 | 92.9 | 91.6 | nt | nt | nt
COc1ccc2nc(-n3c(O)c(C4=c5ccccc5=NC4=O)[nH]c3=S)sc2c1 | -0.4 | 4.7 | -1.8 | 1.03 | 92.8 | 101.6 | nt | nt | nt
COc1ccc(C(=O)/C=C/c2cn(CC(O)CN3CCOCC3)c3ccccc23)cc1 (centres undefined) | 4.7 | -4.3 | -18.6 | 0.73 | 105.5 | 116.6 | nt | nt | nt
CC(C)(C)CC(=O)O/N=C(\N)c1ccccn1 | 88.8 | 24.0 | -29.1 | 3.07 | 82.6 | 126.4 | nt | nt | nt
